# Test results as given in ChEMBL document CHEMBL1142339, “Carbamoylphosphonate matrix metalloproteinase inhibitors 6: cis-2-aminocyclohexylcarbamoylphosphonic acid, a novel orally active antimetastatic matrix metalloproteinase-2 selective inhibitor--synthesis and pharmacodynamic and pharmacokinetic analysis” (J Med Chem, 2008).
# What was measured:
# [1] = Reduction of metastasis formation in SCID mouse bearing human prostate tumor cells at 50 mg/kg, ip; type: functional; design: scale not given: the % may be the effect or the level left; conditions: route intraperitoneal
# In short: (§1)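 Luciferase-transfected human prostate tumour cells implanted orthotopically into the prostate of SCID mice; daily ip dosing except weekends for six weeks. Primary tumour growth and metastasis followed weekly by luciferin bioluminescence imaging with a CCD camera.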
# [2] = Cmax in Wistar rat at 150 mg/kg, ip; type: ADME, organism-based; design: dose 150 mg/kg, route intraperitoneal; conditions: in vivo
# In short: (§2)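 Compound dissolved in normal saline/water 60/40 (20 mg/mL). Rats: fasted 12 h before and first 12 h; blood sampled 5–240 min after iv, to 8 h oral, to 24 h ip; urine collected at 24 and 48 h in metabolic cages. Mice (22–25 g, fasted 12 h): portal-vein blood under ether at 0–720 min, one mouse per time point. Plasma quantified by HPLC-MS with acyclovir internal standard.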
# [3] = Apparent permeability in Wistar rat ileum in using diffusion chamber; type: ADME, tissue-based
# In short: (§3)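 Everted-free intestinal segments (jejunum, ileum, colon) from four animals mounted in Ussing chambers; compound at 600 µg/mL in mucosa buffer added to the mucosal side. Serosal samples taken at 30, 60, 90, 120, 150 min, mucosal at 0 and 150 min, with buffer replacement. Quantified by HPLC-MS; Papp reported with SD.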
# [4] = Reduction of local tumor growth in SCID mouse bearing human prostate tumor cells at 50 mg/kg, ip; type: functional; design: scale not given: the % may be the effect or the level left; conditions: route intraperitoneal; in short: as §1
# B16-F10 [5] = assay: Reduction in tumor colonization in C57B1 mouse bearing B16F10 cells at 50 mg/kg, ip after 21 days; type: functional; design: scale not given: the % may be the effect or the level left; conditions: route intraperitoneal
# In short: (§4)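 Female C57Bl mice given 50k B16F10 cells via tail vein; dosing started the same day, daily except weekends for three weeks, in PBS, ip or oral (dose-response 12.5–50 mg/kg ip). Lungs fixed at day 21 and metastatic foci counted; eight mice per group.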
# B16-F10 [6] = assay: Reduction in tumor colonization in of C57B1 mouse bearing B16F10 cells at 50 mg/kg, po after 21 days; type: functional; design: scale not given: the % may be the effect or the level left; in short: as §4
# [7] = Volume of distribution at steady state in Wistar rat at 50 mg/kg, iv; type: ADME, organism-based; design: dose 50 mg/kg, route intravenous; conditions: in vivo, read-out: Vdss; in short: as §2
# [8] = AUC in Wistar rat at 150 mg/kg, po; type: ADME, organism-based; design: dose 150 mg/kg, route oral; conditions: plasma; in short: as §2
# Collagenase 3 = Collagenase 3 (Homo sapiens, UniProt P45452); assay: Inhibition of human recombinant MMP13
# In short: (§5)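 Human recombinant enzymes each incubated at four concentrations with a suitable colorimetric or fluorogenic peptide substrate for 3 h. Inhibitor tested at four to six concentrations. Activity read as colorimetric or fluorescence change on a plate reader.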
# [9] = Cmax in Wistar rat at 150 mg/kg, po; type: ADME, organism-based; design: dose 150 mg/kg, route oral; conditions: in vivo; in short: as §2
# Neutrophil collagenase = Neutrophil collagenase (Homo sapiens, UniProt P22894); assay: Inhibition of human recombinant MMP8; in short: as §5
# Rattus norvegicus [10] = assay: Time over MIC in Wistar rat at 150 mg/kg, po; type: ADME, organism-based; design: dose 150 mg/kg, route oral; conditions: in vivo; in short: as §2
# [11] = AUC in Wistar rat at 50 mg/kg, iv; type: ADME, organism-based; design: dose 50 mg/kg, route intravenous; conditions: plasma; in short: as §2
# [12] = Half life in C57B1 mouse at 150 mg/kg, po; type: ADME, organism-based; design: dose 150 mg/kg, route oral; conditions: in vivo; in short: as §2
# [13] = molecular target: Disintegrin and metalloproteinase domain-containing protein 17 (Homo sapiens, UniProt P78536); assay: Inhibition of human recombinant TACE
# In short: (§6)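 Purified human recombinant enzyme tested at four different concentrations against the matching colorimetric or fluorescent peptide substrate for 3 h, with inhibitor at four to six concentrations. Activity was read as a colour or fluorescence change on a plate reader, and IC50 was calculated from these readings.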
# [14] = Bioavailability in Wistar rat at 150 mg/kg, po; type: ADME, organism-based; conditions: in vivo; in short: as §2
# [15] = Clearance in Wistar rat at 50 mg/kg, iv; type: ADME, organism-based; design: dose 50 mg/kg, route intravenous; conditions: in vivo; in short: as §2
# [16] = Apparent permeability in Wistar rat colon in Using diffusion chamber; type: ADME, tissue-based; conditions: not told; in short: as §3
# [17] = molecular target: Macrophage metalloelastase (Homo sapiens, UniProt P39900); assay: Inhibition of human recombinant MMP12; in short: as §6
# B16-F10 [18] = assay: Inhibition of metastasis formation in lungs of C57B1 mouse bearing B16F10 cells at 12.5 to 50 mg/kg, ip after 21 days; type: functional, Lung; conditions: dose mg/kg 12.5-50; route intraperitoneal; in short: as §4
# [19] = Cmax in Wistar rat at 50 mg/kg, iv; type: ADME, organism-based; design: dose 50 mg/kg, route intravenous; conditions: in vivo; in short: as §2
# [20] = Tmax in C57B1 mouse at 150 mg/kg, po; type: ADME, organism-based; design: dose 150 mg/kg, route oral; conditions: in vivo; in short: as §2
# [21] = Apparent permeability in C57B1 mouse colon in using diffusion chamber; type: ADME, tissue-based; conditions: not told
# [22] = molecular target: T1, 72 kDa type IV collagenase (Homo sapiens, UniProt P08253); conditions: 100 uM
# Target sequence in this assay (P08253 110-660 limits assumed): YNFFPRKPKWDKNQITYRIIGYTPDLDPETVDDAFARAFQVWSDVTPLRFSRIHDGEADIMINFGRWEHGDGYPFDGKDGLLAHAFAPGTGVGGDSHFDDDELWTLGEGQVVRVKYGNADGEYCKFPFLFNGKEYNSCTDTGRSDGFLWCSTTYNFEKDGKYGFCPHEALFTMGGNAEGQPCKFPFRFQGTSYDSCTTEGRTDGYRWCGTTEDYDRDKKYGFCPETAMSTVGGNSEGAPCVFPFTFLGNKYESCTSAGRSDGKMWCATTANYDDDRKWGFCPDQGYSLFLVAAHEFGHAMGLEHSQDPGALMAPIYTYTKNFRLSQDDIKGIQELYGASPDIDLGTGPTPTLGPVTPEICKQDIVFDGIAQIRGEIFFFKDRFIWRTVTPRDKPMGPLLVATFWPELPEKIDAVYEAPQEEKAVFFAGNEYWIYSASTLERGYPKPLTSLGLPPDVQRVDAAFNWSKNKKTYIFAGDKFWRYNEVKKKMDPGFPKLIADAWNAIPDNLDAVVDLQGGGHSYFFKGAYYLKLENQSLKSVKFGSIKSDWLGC
# [23] = Apparent permeability in C57B1 mouse jejunum in using diffusion chamber; type: ADME, tissue-based
# Mus musculus [24] = assay: Time over MIC in C57B1 mouse at 150 mg/kg, po; type: ADME, organism-based; design: dose 150 mg/kg, route oral; conditions: in vivo; in short: as §2
# [25] = molecular target: Matrix metalloproteinase-9 (Homo sapiens, UniProt P14780); assay: Inhibition of human recombinant MMP9; in short: as §5
# Interstitial collagenase = molecular target: T2, Interstitial collagenase (Homo sapiens, UniProt P03956); assay: Inhibition of human recombinant MMP1; in short: as §6
# T2 sequence (P03956 whole entry): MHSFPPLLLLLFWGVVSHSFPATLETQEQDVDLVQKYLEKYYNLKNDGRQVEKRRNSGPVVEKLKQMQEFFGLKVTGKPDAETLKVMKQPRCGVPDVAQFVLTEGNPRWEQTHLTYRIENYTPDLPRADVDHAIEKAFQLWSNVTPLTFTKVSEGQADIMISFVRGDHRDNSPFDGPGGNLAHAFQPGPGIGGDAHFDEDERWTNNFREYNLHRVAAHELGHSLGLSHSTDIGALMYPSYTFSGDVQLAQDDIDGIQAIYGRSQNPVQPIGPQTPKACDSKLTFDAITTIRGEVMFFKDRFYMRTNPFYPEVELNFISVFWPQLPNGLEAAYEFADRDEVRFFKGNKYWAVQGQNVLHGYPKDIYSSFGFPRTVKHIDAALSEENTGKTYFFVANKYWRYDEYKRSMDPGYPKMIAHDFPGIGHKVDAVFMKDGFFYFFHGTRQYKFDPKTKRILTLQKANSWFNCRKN
# Rattus norvegicus [26] = assay: Time over MIC in Wistar rat at 50 mg/kg, iv; type: ADME, organism-based; design: dose 50 mg/kg, route intravenous; conditions: in vivo; in short: as §2
# Rattus norvegicus [27] = assay: Time over MIC in Wistar rat at 150 mg/kg, ip; type: ADME, organism-based; design: dose 150 mg/kg, route intraperitoneal; conditions: in vivo; in short: as §2
# [28] = Elimination half life in Wistar rat at 150 mg/kg, po; type: ADME, organism-based; design: dose 150 mg/kg, route oral; conditions: in vivo; in short: as §2
# [29] = Bioavailability in Wistar rat at 150 mg/kg, ip; type: ADME, organism-based; conditions: in vivo; in short: as §2
# [30] = Apparent permeability in Wistar rat jejunum in using diffusion chamber; type: ADME, tissue-based; in short: as §3
# [31] = molecular target: T1, 72 kDa type IV collagenase; assay: Inhibition of human recombinant MMP2; in short: as §5
# Target sequence in this assay (P08253 whole entry, the tested form may be a part): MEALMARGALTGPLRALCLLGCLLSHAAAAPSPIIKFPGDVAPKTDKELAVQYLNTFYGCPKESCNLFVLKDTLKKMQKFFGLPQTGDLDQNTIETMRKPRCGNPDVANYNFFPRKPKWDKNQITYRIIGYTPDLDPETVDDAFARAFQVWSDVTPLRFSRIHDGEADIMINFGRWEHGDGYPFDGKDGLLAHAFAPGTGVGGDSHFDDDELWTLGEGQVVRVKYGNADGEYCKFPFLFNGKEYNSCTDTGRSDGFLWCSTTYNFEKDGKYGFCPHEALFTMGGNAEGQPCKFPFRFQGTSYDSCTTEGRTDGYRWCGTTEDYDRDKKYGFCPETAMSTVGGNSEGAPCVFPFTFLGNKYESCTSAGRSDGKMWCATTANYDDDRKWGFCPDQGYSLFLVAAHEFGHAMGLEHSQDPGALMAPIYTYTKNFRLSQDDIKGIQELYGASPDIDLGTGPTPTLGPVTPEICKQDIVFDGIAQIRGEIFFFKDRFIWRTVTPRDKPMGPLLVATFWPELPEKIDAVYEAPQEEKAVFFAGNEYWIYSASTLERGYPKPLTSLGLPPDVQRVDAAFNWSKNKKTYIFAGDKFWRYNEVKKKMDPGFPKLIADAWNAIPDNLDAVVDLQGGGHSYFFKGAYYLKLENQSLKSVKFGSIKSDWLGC
# [32] = AUC in Wistar rat at 150 mg/kg, ip; type: ADME, organism-based; design: dose 150 mg/kg, route intraperitoneal; conditions: plasma; in short: as §2
# Mus musculus [33] = assay: Acute toxicity in C57B1 mouse at 50 to 500 mg/kg; type: organism-based; design: dose 50-500 mg/kg; conditions: in vivo
# In short: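 C57Bl mice dosed intraperitoneally daily for two weeks at 50, 250 and 500 mg/kg; monitored for toxic signs and behavioural and nutritional status.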
# [34] = Tmax in Wistar rat at 150 mg/kg, ip; type: ADME, organism-based; design: dose 150 mg/kg, route intraperitoneal; conditions: in vivo; in short: as §2
# [35] = AUC in C57B1 mouse at 150 mg/kg, po; type: ADME, organism-based; design: dose 150 mg/kg, route oral; conditions: plasma; in short: as §2
# [36] = Elimination half life in Wistar rat at 50 mg/kg, iv; type: ADME, organism-based; design: dose 50 mg/kg, route intravenous; conditions: in vivo; in short: as §2
# [37] = Tmax in Wistar rat at 150 mg/kg, po; type: ADME, organism-based; design: dose 150 mg/kg, route oral; conditions: in vivo; in short: as §2
# [38] = Cmax in C57B1 mouse at 150 mg/kg, po; type: ADME, organism-based; design: dose 150 mg/kg, route oral; conditions: in vivo; in short: as §2
# [39] = Elimination half life in Wistar rat at 150 mg/kg, ip; type: ADME, organism-based; design: dose 150 mg/kg, route intraperitoneal; conditions: in vivo; in short: as §2
# Stromelysin-1 = Stromelysin-1 (Homo sapiens, UniProt P08254); assay: Inhibition of human recombinant MMP3; in short: as §5
# Stromelysin-1, sequence (P08254 whole entry): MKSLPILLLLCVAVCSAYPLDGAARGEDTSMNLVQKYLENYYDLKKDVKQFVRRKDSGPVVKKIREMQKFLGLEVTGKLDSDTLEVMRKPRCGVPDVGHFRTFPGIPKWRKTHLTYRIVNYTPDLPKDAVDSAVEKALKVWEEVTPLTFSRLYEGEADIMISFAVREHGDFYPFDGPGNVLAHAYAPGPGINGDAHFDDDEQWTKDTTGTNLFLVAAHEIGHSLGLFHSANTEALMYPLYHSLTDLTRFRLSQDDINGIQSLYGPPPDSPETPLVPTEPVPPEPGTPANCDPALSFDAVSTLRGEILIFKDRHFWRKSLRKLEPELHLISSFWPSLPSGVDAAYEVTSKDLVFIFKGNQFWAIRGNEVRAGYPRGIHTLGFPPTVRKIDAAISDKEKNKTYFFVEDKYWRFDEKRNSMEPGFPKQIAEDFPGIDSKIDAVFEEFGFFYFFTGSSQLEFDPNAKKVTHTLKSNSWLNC
# Macrophage metalloelastase, sequence (P39900 whole entry): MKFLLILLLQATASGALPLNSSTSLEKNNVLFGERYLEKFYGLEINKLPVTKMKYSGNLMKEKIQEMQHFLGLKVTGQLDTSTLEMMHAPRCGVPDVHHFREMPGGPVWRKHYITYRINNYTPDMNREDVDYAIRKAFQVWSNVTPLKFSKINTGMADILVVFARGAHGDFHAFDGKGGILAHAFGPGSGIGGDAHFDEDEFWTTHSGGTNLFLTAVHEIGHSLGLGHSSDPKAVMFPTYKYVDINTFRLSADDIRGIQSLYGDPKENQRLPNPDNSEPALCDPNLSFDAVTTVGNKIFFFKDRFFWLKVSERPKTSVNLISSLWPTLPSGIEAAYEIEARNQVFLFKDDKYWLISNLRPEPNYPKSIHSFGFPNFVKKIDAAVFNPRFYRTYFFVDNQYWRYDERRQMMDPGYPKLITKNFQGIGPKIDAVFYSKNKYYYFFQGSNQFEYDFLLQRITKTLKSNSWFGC
# Disintegrin and metalloproteinase domain-containing protein 17, sequence (P78536 whole entry, the tested form may be a part): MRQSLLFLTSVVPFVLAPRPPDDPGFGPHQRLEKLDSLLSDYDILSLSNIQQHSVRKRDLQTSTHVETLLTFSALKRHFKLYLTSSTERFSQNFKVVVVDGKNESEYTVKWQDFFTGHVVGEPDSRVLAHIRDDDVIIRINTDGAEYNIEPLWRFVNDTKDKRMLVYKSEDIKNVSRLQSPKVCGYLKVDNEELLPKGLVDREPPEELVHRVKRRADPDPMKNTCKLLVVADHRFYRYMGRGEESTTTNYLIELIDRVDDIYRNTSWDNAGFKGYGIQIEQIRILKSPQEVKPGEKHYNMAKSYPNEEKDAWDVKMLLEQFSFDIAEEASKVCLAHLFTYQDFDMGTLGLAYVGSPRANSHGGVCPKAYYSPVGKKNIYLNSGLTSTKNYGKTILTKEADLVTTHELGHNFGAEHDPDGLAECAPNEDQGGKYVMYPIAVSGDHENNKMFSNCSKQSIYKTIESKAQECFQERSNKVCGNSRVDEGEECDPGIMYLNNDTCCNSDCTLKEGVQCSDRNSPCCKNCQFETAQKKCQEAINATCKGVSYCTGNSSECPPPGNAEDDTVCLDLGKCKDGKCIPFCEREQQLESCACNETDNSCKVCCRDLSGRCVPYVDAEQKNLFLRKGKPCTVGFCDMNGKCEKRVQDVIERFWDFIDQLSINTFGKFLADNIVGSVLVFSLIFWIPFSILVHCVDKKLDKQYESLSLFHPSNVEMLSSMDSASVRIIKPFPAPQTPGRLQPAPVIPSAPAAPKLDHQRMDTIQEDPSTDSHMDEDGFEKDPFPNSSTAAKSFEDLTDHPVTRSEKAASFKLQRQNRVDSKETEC
# Neutrophil collagenase, sequence (P22894 whole entry): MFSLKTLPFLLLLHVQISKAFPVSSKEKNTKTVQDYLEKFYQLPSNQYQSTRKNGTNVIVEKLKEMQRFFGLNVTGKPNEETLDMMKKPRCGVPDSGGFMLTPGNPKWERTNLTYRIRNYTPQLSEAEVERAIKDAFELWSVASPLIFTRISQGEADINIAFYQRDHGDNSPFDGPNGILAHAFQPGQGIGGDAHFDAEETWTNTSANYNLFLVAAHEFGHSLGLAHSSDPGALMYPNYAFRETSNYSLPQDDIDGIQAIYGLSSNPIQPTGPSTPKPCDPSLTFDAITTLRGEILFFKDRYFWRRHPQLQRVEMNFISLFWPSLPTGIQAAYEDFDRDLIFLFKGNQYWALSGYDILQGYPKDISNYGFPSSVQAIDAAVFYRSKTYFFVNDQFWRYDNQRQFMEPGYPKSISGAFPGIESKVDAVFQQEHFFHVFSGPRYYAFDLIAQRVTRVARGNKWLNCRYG
# Matrix metalloproteinase-9, sequence (P14780 whole entry): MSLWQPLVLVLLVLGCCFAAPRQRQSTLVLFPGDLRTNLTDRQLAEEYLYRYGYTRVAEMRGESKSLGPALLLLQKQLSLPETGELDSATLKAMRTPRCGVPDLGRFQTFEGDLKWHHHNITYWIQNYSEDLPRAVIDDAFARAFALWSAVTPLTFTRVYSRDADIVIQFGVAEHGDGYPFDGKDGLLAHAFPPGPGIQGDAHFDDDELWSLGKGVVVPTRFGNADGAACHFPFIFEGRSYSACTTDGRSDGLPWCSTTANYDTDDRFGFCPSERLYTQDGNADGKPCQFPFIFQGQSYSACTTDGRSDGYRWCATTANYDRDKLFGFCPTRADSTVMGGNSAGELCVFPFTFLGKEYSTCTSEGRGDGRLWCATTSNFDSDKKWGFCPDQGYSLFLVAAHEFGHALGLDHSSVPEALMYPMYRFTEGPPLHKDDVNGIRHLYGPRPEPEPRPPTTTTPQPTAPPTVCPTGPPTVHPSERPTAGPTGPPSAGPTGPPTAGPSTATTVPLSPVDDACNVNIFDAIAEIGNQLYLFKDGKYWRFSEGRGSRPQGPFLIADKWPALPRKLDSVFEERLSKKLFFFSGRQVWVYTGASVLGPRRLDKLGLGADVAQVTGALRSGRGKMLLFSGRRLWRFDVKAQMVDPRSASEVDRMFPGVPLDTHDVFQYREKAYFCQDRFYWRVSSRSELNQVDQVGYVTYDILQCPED
smiles,measurement,setting,value
N[C@H]1CCCC[C@H]1NC(=O)P(=O)(O)O (relative stereo),Activity,[1],90%
same,Cmax,[2],144 µg/mL
same,Papp,[3],7.01 ×10⁻⁶ cm/s
same,Activity,[4],60%
same,Activity,B16-F10 [5],85%
same,Activity,B16-F10 [6],95%
same,Vd,[7],0.186 L/kg
same,AUC,[8],1320 ng·h/mL
same,IC50,Collagenase 3,> 100 µM
same,Cmax,[9],0.712 µg/mL
same,IC50,Neutrophil collagenase,> 100 µM
same,T>MIC,Rattus norvegicus [10],> 6 h
same,AUC,[11],127000 ng·h/mL
same,half-life,[12],13.5 h
same,IC50,[13],> 100 µM
same,bioavailability,[14],0.35%
same,clearance,[15],6.9 mL/min/kg
same,Papp,[16],9.27 ×10⁻⁶ cm/s
same,IC50,[17],> 100 µM
same,Inhibition,B16-F10 [18],50%
same,Cmax,[19],306 µg/mL
same,Tmax,[20],1 h
same,Papp,[21],2.4 ×10⁻⁶ cm/s
same,inhibition,[22],90%
same,Papp,[23],8.3 ×10⁻⁶ cm/s
same,T>MIC,Mus musculus [24],> 12 h
same,IC50,[25],20 µM
same,IC50,Interstitial collagenase,> 100 µM
same,T>MIC,Rattus norvegicus [26],> 4 h
same,T>MIC,Rattus norvegicus [27],> 24 h
same,half-life,[28],2.1 h
same,bioavailability,[29],11.8%
same,Papp,[30],7.9 ×10⁻⁶ cm/s
same,IC50,[31],4 µM
same,AUC,[32],44600 ng·h/mL
same,Activity,Mus musculus [33],Non-toxic
same,Tmax,[34],30 s
same,AUC,[35],4500 ng·h/mL
same,half-life,[36],0.313 h
same,Tmax,[37],0.29 h
same,Cmax,[38],0.544 µg/mL
same,half-life,[39],1.8 h
same,IC50,Stromelysin-1,> 100 µM
N[C@@H]1CCCC[C@H]1NC(=O)P(=O)(O)O (relative stereo),IC50,Collagenase 3,55 µM
same,IC50,Neutrophil collagenase,50 µM
same,IC50,[13],> 100 µM
same,IC50,[17],> 100 µM
same,IC50,[25],> 100 µM
same,IC50,Interstitial collagenase,90 µM
same,IC50,[31],> 100 µM
same,IC50,Stromelysin-1,25 µM
